Assay results taken from ChEMBL document CHEMBL5678817, “FTBMT, a Novel and Selective GPR52 Agonist, Demonstrates Antipsychotic-Like and Procognitive Effects in Rodents, Revealing a Potential Therapeutic Agent for Schizophrenia” (J Pharmacol Exp Ther, 2017).
The source made the active and inactive calls. The calls are words filed in the database; no cut-off is given here.

Experiments:
[1] = biological target: Kappa-type opioid receptor (Homo sapiens) (UniProt P41145); test: Inhibition of opioid kappa receptor (unknown origin) at 10 uM relative to control
Kappa-type opioid receptor (Homo sapiens), sequence (P41145 whole entry): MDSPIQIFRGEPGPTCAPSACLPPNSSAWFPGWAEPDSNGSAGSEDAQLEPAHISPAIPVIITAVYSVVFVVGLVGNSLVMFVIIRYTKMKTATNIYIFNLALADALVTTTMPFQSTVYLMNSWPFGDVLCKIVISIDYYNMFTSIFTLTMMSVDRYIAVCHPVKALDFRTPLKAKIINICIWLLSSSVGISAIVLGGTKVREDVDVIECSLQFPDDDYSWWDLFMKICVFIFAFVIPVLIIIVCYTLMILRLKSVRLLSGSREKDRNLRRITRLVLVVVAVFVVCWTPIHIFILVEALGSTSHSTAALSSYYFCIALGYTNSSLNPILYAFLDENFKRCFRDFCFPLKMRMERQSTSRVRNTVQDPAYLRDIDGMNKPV
Summary of the method: (§1)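 Binding and enzyme panel run by an outside contractor against receptors, ion channels and enzymes. Each assay used a single 10 μM test concentration, and results are expressed as percent inhibition. A negative value means stimulation of receptor activity or activation of enzyme activity.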

Rattus norvegicus = test: Pro-cognitive activity in Long-Evans rat assessed as increase in exploration time for novel object at 3 to 10 mg/kg, po measured after 3 mins by NORT test; format: functional, organism-based; conditions: dose 3-10 mg/kg
Summary of the method: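 Male Long-Evans rats (7 weeks) were habituated to a 40 × 40 × 50 cm box for 10 min. The acquisition trial was 3 min with two identical objects. Oral dosing at 3 or 10 mg/kg followed immediately after acquisition. The 3-min retention trial, with one familiar and one novel object, ran 48 h later. Exploration was hand-scored by a blinded scorer, and NDI = novel/total × 100. n = 10.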

Homo sapiens [2] = species on record: Homo sapiens; test: Inhibition of GABAB1A receptor (unknown origin) at 10 uM relative to control
Summary of the method: (§2)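 Part of a 98-target external biochemical selectivity panel that used radioligand/receptor binding-type assays. Compound tested once at 10 µM. Results are reported as % inhibition versus control; negative values mean stimulation of receptor activity.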

[3] = biological target: Beta-2 adrenergic receptor (Homo sapiens) (UniProt P07550); test: Inhibition of Adrenergic beta2 receptor (unknown origin) at 10 uM relative to control
Beta-2 adrenergic receptor (Homo sapiens), sequence (P07550 whole entry, looked up): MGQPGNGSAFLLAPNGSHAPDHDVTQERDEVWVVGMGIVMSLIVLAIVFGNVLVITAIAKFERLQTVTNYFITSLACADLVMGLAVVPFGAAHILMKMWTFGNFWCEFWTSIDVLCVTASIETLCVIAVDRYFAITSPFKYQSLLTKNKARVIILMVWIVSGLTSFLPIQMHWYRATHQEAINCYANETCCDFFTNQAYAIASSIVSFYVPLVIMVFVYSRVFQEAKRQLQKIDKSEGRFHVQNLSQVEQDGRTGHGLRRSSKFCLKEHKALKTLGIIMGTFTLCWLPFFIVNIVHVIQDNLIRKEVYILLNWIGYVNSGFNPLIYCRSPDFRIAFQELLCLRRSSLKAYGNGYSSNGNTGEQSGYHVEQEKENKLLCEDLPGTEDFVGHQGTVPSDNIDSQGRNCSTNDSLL
Summary of the method: (§3)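 Single-point screen at 10 μM across receptor, ion channel and enzyme binding or activity assays. Expressed as percent inhibition versus control; negative values denote stimulation.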

[4] = biological target: Voltage-gated L-type calcium channel (Homo sapiens, UniProt O60840+Q01668+Q13698+Q13936); test: Inhibition of Calcium channel L-type (unknown origin) at 10 uM in presence of benzothiazepine relative to control; format: protein assay; conditions: probe benzothiazepine; summary of the method: as §3
Homo sapiens [5] = species on record: Homo sapiens; test: Inhibition of non-selective GABAB receptor (unknown origin) at 10 uM relative to control; summary of the method: as §1
[6] = biological target: Delta-type opioid receptor (Homo sapiens) (UniProt P41143); test: Inhibition of opioid delta receptor (unknown origin) at 10 uM relative to control; summary of the method: as §1
Delta-type opioid receptor (Homo sapiens), sequence (P41143 whole entry): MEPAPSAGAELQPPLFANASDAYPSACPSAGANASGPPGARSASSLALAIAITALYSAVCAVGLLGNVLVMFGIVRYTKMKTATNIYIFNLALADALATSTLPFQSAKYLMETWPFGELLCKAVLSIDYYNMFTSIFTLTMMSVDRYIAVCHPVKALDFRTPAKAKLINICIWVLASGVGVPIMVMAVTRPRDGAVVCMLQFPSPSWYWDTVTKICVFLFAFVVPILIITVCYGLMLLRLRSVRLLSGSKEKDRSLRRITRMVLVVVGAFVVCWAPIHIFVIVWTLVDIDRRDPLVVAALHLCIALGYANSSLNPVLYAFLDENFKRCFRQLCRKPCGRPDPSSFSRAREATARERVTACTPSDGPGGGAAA

[7] = biological target: B1 bradykinin receptor (Homo sapiens) (UniProt P46663); test: Inhibition of Bradykinin B1 receptor (unknown origin) at 10 uM relative to control; summary of the method: as §3
B1 bradykinin receptor (Homo sapiens), sequence (P46663 whole entry): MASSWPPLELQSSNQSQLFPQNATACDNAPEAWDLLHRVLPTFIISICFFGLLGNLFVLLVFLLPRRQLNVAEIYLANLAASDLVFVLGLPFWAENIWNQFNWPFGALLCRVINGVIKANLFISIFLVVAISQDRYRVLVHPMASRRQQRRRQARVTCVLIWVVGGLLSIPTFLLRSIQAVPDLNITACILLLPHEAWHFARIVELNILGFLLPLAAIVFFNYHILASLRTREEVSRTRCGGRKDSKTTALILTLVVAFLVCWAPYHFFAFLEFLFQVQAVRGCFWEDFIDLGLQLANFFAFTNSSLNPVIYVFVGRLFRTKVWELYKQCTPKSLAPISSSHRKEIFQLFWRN

Homo sapiens [8] = species on record: Homo sapiens; test: Inhibition of KATP (unknown origin) at 10 uM relative to control; summary of the method: as §2
[9] = biological target: G-protein coupled receptor 52 (Mus musculus) (UniProt P0C5J4); test: Agonist activity at mouse GPR52 expressed in CHO cells assessed as increase in intracellular cAMP level upto 10 uM incubated for 30 mins by Alphascreen assay; format: functional, cell-based
G-protein coupled receptor 52 (Mus musculus), sequence (P0C5J4 whole entry): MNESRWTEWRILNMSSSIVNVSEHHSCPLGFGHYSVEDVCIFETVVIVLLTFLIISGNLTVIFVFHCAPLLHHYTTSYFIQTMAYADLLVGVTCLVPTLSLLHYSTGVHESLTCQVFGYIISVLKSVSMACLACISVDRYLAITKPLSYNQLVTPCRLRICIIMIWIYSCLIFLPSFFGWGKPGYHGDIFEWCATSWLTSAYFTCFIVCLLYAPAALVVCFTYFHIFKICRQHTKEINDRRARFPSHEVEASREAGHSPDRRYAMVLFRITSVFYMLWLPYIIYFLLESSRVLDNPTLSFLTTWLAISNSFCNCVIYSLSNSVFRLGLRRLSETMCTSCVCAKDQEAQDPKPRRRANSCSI
Summary of the method: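 CHO cells stably expressing human, mouse or rat GPR52, plus naïve CHO cells, at 10,000 cells/well. Stimulated in cAMP assay buffer for 30 min at 37 °C. Intracellular cAMP read by AlphaScreen.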

[10] = biological target: Muscarinic acetylcholine receptor M2 (Homo sapiens) (UniProt P08172); test: Inhibition of Muscarinic M2 receptor (unknown origin) at 10 uM relative to control; summary of the method: as §2
Muscarinic acetylcholine receptor M2 (Homo sapiens), sequence (P08172 whole entry): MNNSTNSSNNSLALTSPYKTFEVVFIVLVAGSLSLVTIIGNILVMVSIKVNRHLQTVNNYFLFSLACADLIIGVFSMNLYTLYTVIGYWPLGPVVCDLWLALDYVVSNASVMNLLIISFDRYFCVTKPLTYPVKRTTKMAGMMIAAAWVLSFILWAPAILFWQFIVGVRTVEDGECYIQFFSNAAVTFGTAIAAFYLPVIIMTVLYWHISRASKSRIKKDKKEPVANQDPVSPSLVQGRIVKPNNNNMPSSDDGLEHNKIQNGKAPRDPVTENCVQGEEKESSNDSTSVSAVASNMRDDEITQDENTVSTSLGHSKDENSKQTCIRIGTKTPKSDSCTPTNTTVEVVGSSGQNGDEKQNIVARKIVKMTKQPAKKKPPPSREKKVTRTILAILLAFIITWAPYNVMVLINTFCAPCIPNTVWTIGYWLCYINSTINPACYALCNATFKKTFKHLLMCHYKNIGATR

Homo sapiens [11] = species on record: Homo sapiens; test: Inhibition of GABAB1B receptor (unknown origin) at 10 uM relative to control; summary of the method: as §2
[12] = biological target: Glutamate [NMDA] receptor (Homo sapiens) (UniProt Q05586+Q12879+Q13224+O15399+O60391+Q14957+Q8TCU5); test: Inhibition of Glutamate NMDA receptor (unknown origin) at 10 uM in presence of phencyclidine to control; format: protein-complex assay; summary of the method: as §2
Mus musculus [13] = test: Antipsychotic activity in po dosed ICR mouse assessed as inhibition of MK-801-induced hyperactivity pretreated with compound for 1 hr followed by MK-801 addition and measured after 90 mins; format: functional, organism-based; conditions: dose 3-30 mg/kg, time 150.0 min
Summary of the method: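 Male ICR mice (7–8 weeks) habituated >60 min in individual cages with activity monitors. Oral dosing at 3–30 mg/kg or vehicle 60 min before MK-801 (0.2 mg/kg s.c.) or vehicle. Activity counted for 60 min pretreatment and 90 min after MK-801; n = 9–10.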

Mus musculus [14] = test: Antipsychotic activity in C57BL/6N mouse assessed as increase in c-fos positive cells in dorsolateral striatum at 30 mg/kg, po measured for 2 hrs by immunohistochemistry analysis; format: functional, organism-based
[15] = biological target: Phosphodiesterase 4 (Homo sapiens) (UniProt P27815+Q08499+Q07343+Q08493); test: Inhibition of PDE4 (unknown origin) at 10 uM relative to control; format: protein assay
Summary of the method: (§4)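 Enzyme activity assays from the same 98-target biochemical panel. Single test concentration of 10 µM. Read-out is % inhibition of enzyme activity relative to control; negative percentages indicate activation of the enzyme.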

[16] = biological target: Progesterone receptor (Homo sapiens) (UniProt P06401); test: Inhibition of Progesterone receptor (unknown origin) at 10 uM relative to control; summary of the method: as §2
Progesterone receptor (Homo sapiens), sequence (P06401 whole entry): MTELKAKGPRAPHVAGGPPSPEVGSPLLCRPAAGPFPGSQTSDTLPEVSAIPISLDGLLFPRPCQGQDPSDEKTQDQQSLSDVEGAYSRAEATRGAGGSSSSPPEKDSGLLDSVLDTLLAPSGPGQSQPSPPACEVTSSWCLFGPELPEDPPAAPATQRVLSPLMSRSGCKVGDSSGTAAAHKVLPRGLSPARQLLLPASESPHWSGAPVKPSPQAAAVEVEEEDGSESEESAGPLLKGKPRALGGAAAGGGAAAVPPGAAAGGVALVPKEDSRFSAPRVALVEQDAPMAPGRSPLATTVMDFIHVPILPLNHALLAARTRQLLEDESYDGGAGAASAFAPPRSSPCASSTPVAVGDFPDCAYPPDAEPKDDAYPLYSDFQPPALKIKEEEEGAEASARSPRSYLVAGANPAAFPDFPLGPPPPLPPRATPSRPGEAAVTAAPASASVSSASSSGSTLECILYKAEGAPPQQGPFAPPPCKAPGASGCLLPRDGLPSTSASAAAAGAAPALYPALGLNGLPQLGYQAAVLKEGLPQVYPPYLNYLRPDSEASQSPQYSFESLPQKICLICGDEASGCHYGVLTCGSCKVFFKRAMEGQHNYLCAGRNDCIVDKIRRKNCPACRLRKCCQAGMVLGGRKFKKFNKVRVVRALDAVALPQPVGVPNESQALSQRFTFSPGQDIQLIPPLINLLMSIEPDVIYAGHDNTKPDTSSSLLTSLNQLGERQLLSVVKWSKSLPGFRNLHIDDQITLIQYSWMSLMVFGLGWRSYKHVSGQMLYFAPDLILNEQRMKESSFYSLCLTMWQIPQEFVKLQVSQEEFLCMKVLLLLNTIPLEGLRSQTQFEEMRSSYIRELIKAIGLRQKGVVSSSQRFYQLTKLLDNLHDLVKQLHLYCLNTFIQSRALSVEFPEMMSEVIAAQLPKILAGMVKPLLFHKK

[17] = biological target: Histamine H2 receptor (Homo sapiens) (UniProt P25021); test: Inhibition of Histamine H2 receptor (unknown origin) at 10 uM relative to control; summary of the method: as §2
Histamine H2 receptor (Homo sapiens), sequence (P25021 whole entry): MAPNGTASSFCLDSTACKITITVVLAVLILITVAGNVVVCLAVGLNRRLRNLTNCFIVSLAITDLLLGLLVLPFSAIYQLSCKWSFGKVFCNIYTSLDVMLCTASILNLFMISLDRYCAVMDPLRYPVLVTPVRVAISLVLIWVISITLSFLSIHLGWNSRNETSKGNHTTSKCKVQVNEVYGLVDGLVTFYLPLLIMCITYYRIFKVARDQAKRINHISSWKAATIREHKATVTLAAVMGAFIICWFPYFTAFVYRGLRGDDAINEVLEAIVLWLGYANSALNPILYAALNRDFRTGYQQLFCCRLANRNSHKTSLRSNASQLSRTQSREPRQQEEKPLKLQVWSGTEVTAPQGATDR

[18] = biological target: Xanthine oxidase (xanthine dehydrogenase/oxidase) (Homo sapiens, UniProt P47989); test: Inhibition of Xanthine oxidase (unknown origin) at 10 uM relative to control; summary of the method: as §1
[19] = biological target: Vasopressin V1a receptor (Homo sapiens) (UniProt P37288); test: Inhibition of Vasopressin V1A receptor (unknown origin) at 10 uM relative to control; summary of the method: as §1
Vasopressin V1a receptor (Homo sapiens), sequence (P37288 whole entry, looked up): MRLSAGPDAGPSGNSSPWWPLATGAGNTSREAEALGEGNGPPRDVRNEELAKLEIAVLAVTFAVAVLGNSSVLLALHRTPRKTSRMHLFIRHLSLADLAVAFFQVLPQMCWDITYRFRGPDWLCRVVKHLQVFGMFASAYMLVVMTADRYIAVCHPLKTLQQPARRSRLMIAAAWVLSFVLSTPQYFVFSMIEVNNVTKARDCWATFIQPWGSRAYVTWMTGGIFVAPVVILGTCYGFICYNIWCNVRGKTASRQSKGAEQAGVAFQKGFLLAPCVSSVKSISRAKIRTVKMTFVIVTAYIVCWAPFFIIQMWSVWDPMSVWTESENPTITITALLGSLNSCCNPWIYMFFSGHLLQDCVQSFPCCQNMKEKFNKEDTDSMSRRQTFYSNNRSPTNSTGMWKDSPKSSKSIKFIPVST

Mus musculus [20] = test: Antipsychotic activity in C57BL/6N mouse assessed as increase in Egr-2 mRNA expression at 3 to 100 mg/kg, po measured for 1 hr by qPCR analysis; format: functional, organism-based; conditions: dose 3-100 mg/kg
Summary of the method: (§5)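 Mice dosed orally at 3–100 mg/kg or vehicle. Tissues taken 1 h post-dose, NAc shell and striatum dissected, frozen on dry ice. IEG mRNA quantified by qPCR (absolute or ΔΔCt); n = 5–6; mean ± SEM.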

[21] = biological target: Serotonin 3 (5-HT3) receptor (Homo sapiens) (UniProt P46098+A5X5Y0+O95264+Q70Z44+Q8WXA8); test: Inhibition of Serotonin 5-HT3 receptor (unknown origin) at 10 uM relative to control; format: protein-complex assay; summary of the method: as §2
[22] = biological target: Small conductance calcium-activated potassium channel protein 2 (Homo sapiens) (UniProt Q9H2S1); test: Inhibition of SKCA2 (unknown origin) at 10 uM relative to control; summary of the method: as §2
Small conductance calcium-activated potassium channel protein 2 (Homo sapiens), sequence (Q9H2S1 whole entry): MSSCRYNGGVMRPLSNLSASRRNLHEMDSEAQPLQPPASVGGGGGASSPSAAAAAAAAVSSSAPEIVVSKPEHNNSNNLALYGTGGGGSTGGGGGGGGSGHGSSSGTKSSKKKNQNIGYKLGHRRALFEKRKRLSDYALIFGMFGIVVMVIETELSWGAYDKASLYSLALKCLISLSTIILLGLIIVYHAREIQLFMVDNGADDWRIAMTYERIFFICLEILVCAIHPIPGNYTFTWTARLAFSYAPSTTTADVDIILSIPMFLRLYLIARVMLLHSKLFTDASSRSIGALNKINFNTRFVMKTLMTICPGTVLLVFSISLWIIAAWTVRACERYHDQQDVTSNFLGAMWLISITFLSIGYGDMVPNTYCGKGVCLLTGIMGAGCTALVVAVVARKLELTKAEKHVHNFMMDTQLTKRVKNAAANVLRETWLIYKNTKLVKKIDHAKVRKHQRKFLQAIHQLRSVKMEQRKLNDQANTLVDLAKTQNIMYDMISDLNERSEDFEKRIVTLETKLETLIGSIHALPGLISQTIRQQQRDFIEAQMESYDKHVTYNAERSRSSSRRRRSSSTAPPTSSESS

Mus musculus [23] = test: Antipsychotic activity in C57BL/6N mouse assessed as increase in Arc mRNA expression at 3 to 100 mg/kg, po measured for 1 hr by qPCR analysis; format: functional, organism-based; conditions: dose 3-100 mg/kg; summary of the method: as §5
[24] = biological target: Collagenase 3 (Homo sapiens) (UniProt P45452); test: Inhibition of MMP13 (unknown origin) at 10 uM relative to control; summary of the method: as §4
[25] = biological target: G protein-coupled receptor 52 (Rattus norvegicus, UniProt A0A8I5ZQK1); test: Agonist activity at GPR52 in rat Striatal neuron assessed as increase in intracellular cAMP level […] by Alphascreen assay; format: cell-based
G protein-coupled receptor 52, sequence (A0A8I5ZQK1 whole entry): as the sequence (P0C5J4 whole entry) above, with M14V, E250D, E333Q, A342G, Q348R counted along it

[26] = biological target: Cholecystokinin receptor type A (Homo sapiens) (UniProt P32238); test: Inhibition of CCK1 receptor (unknown origin) at 10 uM relative to control; summary of the method: as §3

Cc1cc(-n2nc(Cc3cc(F)cc(C(F)(F)F)c3)nc2C)ccc1C(N)=O [TP-024]
inhibition [1]: -9%
Activity (Rattus norvegicus): Active
inhibition (Homo sapiens [2]): 5%
inhibition [3]: -5%
inhibition at 10 µM [4]: 19%
inhibition (Homo sapiens [5]): 0%
inhibition [6]: 4%
inhibition [7]: -5%
inhibition (Homo sapiens [8]): -1%
Activity [9]: inactive
inhibition [10]: -6%
inhibition (Homo sapiens [11]): 2%
inhibition [12]: 4%
Activity (Mus musculus [13]): Dose-Dependent Effect
Activity (Mus musculus [14]): inactive
inhibition [15]: 6%
inhibition [16]: 4%
inhibition [17]: 2%
inhibition at 10 µM [18]: 10%
inhibition [19]: 14%
Activity (Mus musculus [20]): Active
inhibition [21]: 10%
inhibition [22]: -1%
Activity (Mus musculus [23]): Active
inhibition [24]: 1%
EC50 [25]: 151 nM
inhibition [26]: 6%
